# Test results taken from ChEMBL document CHEMBL1135992, “Quantitative structure-activity relationship analysis of functionalized amino acid anticonvulsant agents using k nearest neighbor and simulated annealing PLS methods” (2002).
# Assays:
# Type in all cases: functional
# [1] = tested on: Mus musculus; assay: In vivo anticonvulsant activity in male albino mice using the maximal electroshock seizure(MES) test upon intraperitoneal administration (exp 2); conditions: ip
# In short: (§1)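 Mice (18–25 g) received the compound ip as a suspension in 0.5% (w/v) methylcellulose in water. A 60-cycle alternating current of 50 mA was applied for 0.2 s. Protection was defined as abolition of the hindlimb tonic extensor component. […] ED50 and 95% confidence interval were calculated by Finney's methods.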
# [2] = tested on: Mus musculus; assay: In vivo anticonvulsant activity in male albino mice using the maximal electroshock seizure(MES) test upon intraperitoneal administration, expressed as logarithm of effective dose; value ranges from 2.58 to 3.06
# In short: (§2)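 Mice (18–25 g) received the test agent intraperitoneally as a suspension in 0.5% (w/v) methylcellulose in water. A 60-cycle alternating current at 50 mA was applied for 0.2 s, and protection meant abolition of the hindlimb tonic extensor component. The ED50 was determined at the time of peak effect in groups of at least eight mice. At least two doses fell between 100% and 0% protection, and the 95% confidence interval was calculated by Finney's method.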
# [3] = tested on: Mus musculus; assay: In vivo anticonvulsant activity in male albino mice using the maximal electroshock seizure(MES) test upon intraperitoneal administration (exp 1); conditions: ip; in short: as §1
# [4] = tested on: Mus musculus; assay: Anticonvulsant activity in mice following i.p. treatment and Maximal Electroshock Seizure (MES) test.; in short: as §1
# [5] = tested on: Mus musculus; assay: In vivo anticonvulsant activity in male albino mice using the maximal electroshock seizure(MES) test upon intraperitoneal administration, expressed as logarithm of effective dose; in short: as §2
# [6] = tested on: Mus musculus; assay: In vivo anticonvulsant activity in male albino mice using the maximal electroshock seizure(MES) test upon intraperitoneal administration; value ranges from 14.6 to 41; conditions: ip; in short: as §1
# [7] = tested on: Mus musculus; assay: In vivo anticonvulsant activity in male albino mice using the maximal electroshock (MES) test after intraperitoneal administration; value ranges from 34.9-54.3; conditions: ip; in short: as §2
# [8] = tested on: Mus musculus; assay: In vivo anticonvulsant activity in male albino mice using the maximal electroshock seizure(MES) test upon intraperitoneal administration; value ranges from 44.4 to 59.9; conditions: ip
# [9] = tested on: Mus musculus; assay: In vivo anticonvulsant activity in male albino mice using the maximal electroshock seizure(MES) test upon intraperitoneal administration; value ranges from 34.9 to 45; conditions: ip; in short: as §2
# [10] = tested on: Mus musculus; assay: In vivo anticonvulsant activity in male albino mice using the maximal electroshock seizure(MES) test upon intraperitoneal administration, expressed as logarithm of effective dose; value ranges from 2.63 to 3.11
# [11] = tested on: Mus musculus; assay: In vivo anticonvulsant activity in male albino mice using the maximal electroshock seizure(MES) test upon intraperitoneal administration; conditions: ip; in short: as §1
# [12] = tested on: Mus musculus; assay: In vivo anticonvulsant activity in male albino mice using the maximal electroshock seizure(MES) test upon intraperitoneal administration; value ranges from 75.4 to 101; conditions: ip
# [13] = tested on: Mus musculus; assay: In vivo anticonvulsant activity in male albino mice using the maximal electroshock (MES) test after intraperitoneal administration (exp 1); conditions: ip; in short: as §1
# [14] = tested on: Mus musculus; assay: In vivo anticonvulsant activity in male albino mice using the maximal electroshock (MES) test after intraperitoneal administration (exp 2); conditions: ip; in short: as §1
# [15] = tested on: Mus musculus; assay: In vivo anticonvulsant activity in male albino mice using the maximal electroshock (MES) test after intraperitoneal administration; value ranges from 457.7-715; conditions: ip
# [16] = tested on: Mus musculus; assay: In vivo anticonvulsant activity in male albino mice using the maximal electroshock seizure(MES) test upon intraperitoneal administration, expressed as logarithm of effective dose; value ranges from 2.63 to 3.12; in short: as §2
# [17] = tested on: Mus musculus; assay: In vivo anticonvulsant activity in male albino mice using the maximal electroshock seizure(MES) test upon intraperitoneal administration (exp-1); conditions: ip; in short: as §2
# [18] = tested on: Mus musculus; assay: In vivo anticonvulsant activity in male albino mice using the maximal electroshock seizure(MES) test upon intraperitoneal administration (exp-2); conditions: ip; in short: as §2
# [19] = tested on: Mus musculus; assay: In vivo anticonvulsant activity in male albino mice using the maximal electroshock (MES) test after intraperitoneal administration; value ranges from 85.7-151; conditions: ip
SMILES,Log ED50 [4] [uM kg-1],Log ED50 [5] [uM kg-1],further results
CCC(=O)NC(COC)C(=O)NCc1ccccc1 (stereo not drawn),–,–,ED50 [1]: < 300 mg/kg; Log ED50 [2]: 3.06 uM kg-1; ED50 [3]: > 100 mg/kg
CON(C)C(NC(C)=O)C(=O)NCc1ccccc1 (stereo not drawn),1.4,–,–
CN1CSCC1C(=O)NCc1ccccc1 (stereo not drawn),–,2.09,ED50 [6]: 29.1 mg/kg
CC(=O)NC(C(=O)NCc1ccccc1)n1cccc1 (stereo not drawn),2.47,–,–
CC(=O)NC(C(=O)NCc1ccccc1)N(N)c1ccccc1 (stereo not drawn),2.14,–,ED50 [7]: 42.8 mg/kg
CC(=O)NC(C(=O)NCc1ccccc1)c1ccc(C)o1 (stereo not drawn),–,1.83,–
CC(=O)NC(C(=O)NCc1ccccc1)C1CCCO1 (stereo not drawn),–,2.27,ED50 [8]: 51.7 mg/kg
CCCC(NC(C)=O)C(=O)NCc1ccccc1 (stereo not drawn),–,2.19,ED50 [9]: 38.4 mg/kg
COC(NC(C)=O)C(=O)NCc1ccccc1 (stereo not drawn),2.62,–,–
CC(=O)NC(C)C(=O)N(C)Cc1ccccc1 (stereo not drawn),–,–,ED50 [1]: < 300 mg/kg; Log ED50 [10]: 3.11 uM kg-1; ED50 [3]: > 100 mg/kg
CC(=O)NC(NNC(=O)OCc1ccccc1)C(=O)NCc1ccccc1 (stereo not drawn),2.18,–,–
CC(=O)NC(C)C(=O)NCc1ccccc1 (racemic),–,2.54,–
CC(=O)NCC(C)C(=O)NCc1ccccc1 (stereo not drawn),–,3.06,ED50 [11]: 270 mg/kg
CC(=O)NC(O)C(=O)NCc1ccccc1 (stereo not drawn),2.56,–,–
C/C(S)=N\C(C(=O)NCc1ccccc1)c1ccco1 (stereo not drawn),–,1.8,–
CC(=O)NC(C(=O)NCc1ccccc1)c1ccccc1 (stereo not drawn),–,2.06,–
CC(=O)NC(C(=N)S)C(=O)NCc1ccccc1 (stereo not drawn),–,2.51,ED50 [12]: 86.2 mg/kg
CC(N)C(=O)NCc1ccccc1 (stereo not drawn),3.23,–,ED50 [13]: > 100 mg/kg; ED50 [14]: < 300 mg/kg
CC(=O)NC(C(=O)NCc1ccccc1)c1ccsc1 (stereo not drawn),–,2.48,–
CC(=O)NC(C(=O)NCc1ccccc1)n1cccn1 (stereo not drawn),1.78,–,–
CCOC(NC(C)=O)C(=O)NCc1ccccc1 (stereo not drawn),2.39,–,–
CC(=O)NC(C(=N)NOC(C)=O)C(=O)NCc1ccccc1 (stereo not drawn),2.66,–,ED50 [15]: 140 mg/kg
CNC(NC(C)=O)C(=O)NCc1ccccc1 (stereo not drawn),2.28,–,–
CC(=O)NC(C(=O)NCc1ccccc1)c1ncco1 (stereo not drawn),–,1.58,–
CONC(NC(C)=O)C(=O)NCc1ccccc1 (stereo not drawn),1.39,–,–
CC(=O)NC(C(=O)NCc1ccccc1)c1ccc(C)[nH]1 (stereo not drawn),–,2.12,–
CC(=O)NC(C(=O)NCc1ccccc1)c1cnccn1 (stereo not drawn),–,1.72,–
CCC(NC)C(=O)NCc1ccccc1 (stereo not drawn),2.69,–,ED50 [13]: > 30 mg/kg; ED50 [14]: < 100 mg/kg
CCC(NC(C)=O)C(=O)NCc1ccccc1 (stereo not drawn),–,–,Log ED50 [16]: 3.12 uM kg-1; ED50 [17]: > 100 mg/kg; ED50 [18]: < 300 mg/kg
CC(=O)NC(C(=N)NO)C(=O)NCc1ccccc1 (stereo not drawn),2.63,–,ED50 [19]: 112 mg/kg
